Test [1] deals with T1, Tyrosine-protein kinase Lck (Homo sapiens, UniProt P06239). Nature of the test: Inhibition of human p56 Lck tyrosine kinase.
The target in test [2] is Tyrosine-protein kinase Fyn (Homo sapiens, UniProt P06241). Nature of the test: Inhibition of Fyn protein kinase. The procedure, abridged:
(§1)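 Continuous coupled assay (pyruvate kinase/lactate dehydrogenase with PEP and NADH), run under the same conditions as the GST-Lck assay. Inhibitor was added in DMSO and the reaction started with ATP. Fluorescence was followed and rates were fitted by nonlinear least squares to derive Ki.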

Test [3] addresses Proto-oncogene tyrosine-protein kinase Src (Homo sapiens, UniProt P12931). The test can be described thus: Inhibition of Src protein tyrosine kinase. The procedure, abridged: as §1
Test [4] is described as follows: Inhibition of anti-CD3, anti-CD28 induced PBL T-cell proliferation. The format is functional. The following applies: Homo sapiens.
Test [5] deals with T1, Tyrosine-protein kinase Lck. Nature of the test: Inhibition of p56 Lck tyrosine kinase.

The record followed here is ChEMBL document CHEMBL1146618, “Discovery of 2-amino-heteroaryl-benzothiazole-6-anilides as potent p56(lck) inhibitors” (Bioorg Med Chem Lett, 2003).

The structures appear in SMILES notation.

Tyrosine-protein kinase Fyn, sequence (P06241 whole entry): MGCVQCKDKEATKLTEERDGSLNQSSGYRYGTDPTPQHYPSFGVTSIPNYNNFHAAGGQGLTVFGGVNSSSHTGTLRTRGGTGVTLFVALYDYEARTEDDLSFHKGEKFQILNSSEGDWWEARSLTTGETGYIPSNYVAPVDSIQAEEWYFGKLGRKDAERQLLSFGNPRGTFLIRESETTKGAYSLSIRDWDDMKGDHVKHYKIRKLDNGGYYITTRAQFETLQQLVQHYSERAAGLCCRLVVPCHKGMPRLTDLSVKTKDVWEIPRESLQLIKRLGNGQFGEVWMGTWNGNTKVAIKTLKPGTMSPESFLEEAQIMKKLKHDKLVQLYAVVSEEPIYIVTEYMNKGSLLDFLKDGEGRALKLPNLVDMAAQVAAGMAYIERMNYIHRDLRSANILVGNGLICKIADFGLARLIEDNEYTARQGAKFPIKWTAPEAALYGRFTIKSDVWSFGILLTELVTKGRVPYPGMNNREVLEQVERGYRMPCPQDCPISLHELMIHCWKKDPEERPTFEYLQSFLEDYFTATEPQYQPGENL
T1 sequence (P06239 whole entry): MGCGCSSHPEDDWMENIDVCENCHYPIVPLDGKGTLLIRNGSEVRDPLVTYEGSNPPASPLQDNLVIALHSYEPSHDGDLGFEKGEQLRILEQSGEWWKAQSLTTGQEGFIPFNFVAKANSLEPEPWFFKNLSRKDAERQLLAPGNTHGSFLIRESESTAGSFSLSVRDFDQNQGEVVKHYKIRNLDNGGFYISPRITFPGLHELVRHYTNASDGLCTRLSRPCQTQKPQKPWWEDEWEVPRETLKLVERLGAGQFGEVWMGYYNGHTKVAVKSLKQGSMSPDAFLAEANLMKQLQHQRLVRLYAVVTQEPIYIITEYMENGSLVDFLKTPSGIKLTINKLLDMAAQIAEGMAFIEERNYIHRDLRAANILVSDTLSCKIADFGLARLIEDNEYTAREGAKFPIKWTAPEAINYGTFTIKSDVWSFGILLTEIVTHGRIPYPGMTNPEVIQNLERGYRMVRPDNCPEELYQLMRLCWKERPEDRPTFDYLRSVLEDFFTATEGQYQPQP
Proto-oncogene tyrosine-protein kinase Src, sequence (P12931 2-536 limits assumed): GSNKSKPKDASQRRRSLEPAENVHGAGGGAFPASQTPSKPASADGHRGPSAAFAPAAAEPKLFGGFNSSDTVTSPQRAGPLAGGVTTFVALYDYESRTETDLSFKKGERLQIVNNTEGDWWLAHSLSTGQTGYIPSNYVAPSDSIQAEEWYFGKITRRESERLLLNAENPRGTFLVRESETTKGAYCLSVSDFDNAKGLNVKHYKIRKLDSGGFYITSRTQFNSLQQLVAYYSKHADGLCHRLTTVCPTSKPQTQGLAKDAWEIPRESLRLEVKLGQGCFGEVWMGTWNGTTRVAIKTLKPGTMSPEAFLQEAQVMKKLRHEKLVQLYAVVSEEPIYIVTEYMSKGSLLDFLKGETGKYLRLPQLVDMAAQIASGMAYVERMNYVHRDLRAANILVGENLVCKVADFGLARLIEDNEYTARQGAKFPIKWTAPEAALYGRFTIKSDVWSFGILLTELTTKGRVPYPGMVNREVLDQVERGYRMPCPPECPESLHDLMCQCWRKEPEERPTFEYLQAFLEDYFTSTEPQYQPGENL

As usually defined, the IC50 is the point on the concentration scale where inhibition reaches its midpoint. A lower IC50 goes with higher potency. In test [1], `Cc1cccc(Cl)c1NC(=O)c1ccc2nc(Nc3cccc(N)n3)sc2c1` had an IC50 of 2 nM. On the same count and under the same terms, the same measure for `Cc1cc(C)c(NC(=O)c2ccc3nc(Nc4ncccc4C)sc3c2)c(C)c1`: more than 3100 nM. For `Cc1cccc(Cl)c1NC(=O)c1ccc2nc(Nc3cc(CN(C)C)ccn3)sc2c1`, in test [1], half-maximal inhibition (IC50) was put at 9 nM.

For the molecule `Cc1ccc(Nc2nc3ccc(C(=O)Nc4c(C)cccc4Cl)cc3s2)nc1`, the IC50 in test [1] was 35 nM. Same read-out and setting: the same measure for `Cc1cccc(Cl)c1NC(=O)c1ccc2nc(NN3C=CC=CN3)sc2c1`: 41 nM; for `Cc1nc(CN2CCOCC2)cc(Nc2nc3ccc(C(=O)Nc4c(C)cccc4Cl)cc3s2)n1`: 6 nM; for `CNc1nccc(Nc2nc3ccc(C(=O)Nc4c(C)cccc4Cl)cc3s2)n1`: 20 nM. Still for that read-out and setting: the value for `Cc1cc(C)c(NC(=O)c2ccc3nc(Nc4nc[nH]n4)sc3c2)c(C)c1` was more than 3100 nM; that for `Cc1cccc(Cl)c1NC(=O)c1ccc2nc(Nc3ncc[nH]3)sc2c1` was more than 3100 nM. The same measure, in the same setting: the value for `Cc1ccc(Nc2nc3ccc(C(=O)Nc4c(C)cc(C)cc4C)cc3s2)nc1` was 72 nM.

Regarding `Cc1cc(C)c(NC(=O)c2ccc3nc(Nc4cccc(C)n4)sc3c2)c(C)c1`, the IC50 in test [1] was found to be 180 nM. Consider `CC(=O)NCCNc1cccc(Nc2nc3ccc(C(=O)Nc4c(C)cccc4Cl)cc3s2)n1`, for which, in test [1], the IC50 is 2 nM. In test [1], `Cc1cccc(Cl)c1NC(=O)c1ccc2nc(Nc3cccc(CN(C)C)n3)sc2c1` came in with an IC50 of 10 nM.

`Cc1cccc(Cl)c1NC(=O)c1ccc2nc(Nc3ccccc3)sc2c1` gave an IC50 in test [1] of 327 nM. The same measure, in the same setting: the same measure for `Cc1cccc(Cl)c1NC(=O)c1ccc2nc(Nc3ccccn3)sc2c1`: 84 nM. The same measure, in the same setting: the same measure for `Cc1cc(C)c(NC(=O)c2ccc3nc(Nc4ccccn4)sc3c2)c(C)c1`: 138 nM; for `Cc1cccc(Cl)c1NC(=O)c1ccc2nc(Nc3cccc(CN4CCOCC4)n3)sc2c1`: 13 nM; for `Cc1cc(Nc2nc3ccc(C(=O)Nc4c(C)cccc4Cl)cc3s2)nc(CN2CCOCC2)n1`: 10 nM.

In the case of `Cc1cc(C)c(NC(=O)c2ccc3nc(Nc4cnccn4)sc3c2)c(C)c1`, in test [1], the IC50 turned out to be 235 nM. Compared with the last molecule, the IC50 is about 24-fold higher.

In the case of `Cc1cc(C)c(NC(=O)c2ccc3nc(Nc4ncccn4)sc3c2)c(C)c1`, in test [1], the IC50 is more than 3100 nM.

In test [1], `CCc1ccnc(Nc2nc3ccc(C(=O)Nc4c(C)cccc4Cl)cc3s2)c1` yielded a concentration for half-maximal inhibition (IC50) of 5 nM. In other words, the single-digit nanomolar range. Still for that read-out and setting: the value for `COc1cc(Nc2nc3ccc(C(=O)Nc4c(C)cccc4Cl)cc3s2)ncn1` was 13 nM; that for `Cc1cc(Nc2nc3ccc(C(=O)Nc4c(C)cccc4Cl)cc3s2)ncn1` was 21 nM.

For `CC(=O)NCCNc1cc(Nc2nc3ccc(C(=O)Nc4c(C)cccc4Cl)cc3s2)ncn1`, the IC50 in test [1] turned out to be 6 nM. Against the preceding molecule, the IC50 is about 3.5-fold lower.

Regarding `Cc1cccc(Cl)c1NC(=O)c1ccc2nc(Nc3ccnc(NCCO)n3)sc2c1`, in test [1], the IC50 is 3 nM. On the same count and under the same terms, the same measure for `Cc1ccnc(Nc2nc3ccc(C(=O)Nc4c(C)cccc4Cl)cc3s2)c1`: 20 nM; for `Cc1cnc(Nc2nc3ccc(C(=O)Nc4c(C)cc(C)cc4C)cc3s2)c(C)c1`: 17 nM; for `Cc1cc(C)c(NC(=O)c2ccc3nc(Nc4ccncc4)sc3c2)c(C)c1`: more than 3100 nM. The term Ki denotes a measure of affinity in units of concentration, obtained from inhibition or displacement. A high value points to weaker binding. Turning to `Cc1cccc(Cl)c1NC(=O)c1ccc2nc(NC(=O)NC(C)(C)C)sc2c1`, the Ki in test [2] was determined as 100 nM; in test [3], 333 nM; in test [5], 5.5 nM. In test [4], this molecule had an IC50 of 1100 nM. For the molecule `Cc1cc(Nc2nc3ccc(C(=O)Nc4c(C)cccc4Cl)cc3s2)nc(NCC2CCCO2)n1` (stereo not given), the results for the inhibition constant (Ki) in test [2], in test [3] and in test [5] were 1.1 nM, 3.2 nM and 0.54 nM, respectively. Further, the IC50 was 262 nM in test [4] and 1 nM in test [1]. Turning to `Cc1cc(C)c(NC(=O)c2ccc3nc(NCC4CC4)sc3c2)c(C)c1`, the IC50 in test [1] was more than 3100 nM.

In turn, `Cc1cccc(Cl)c1NC(=O)c1ccc2nc(Nc3cc(N)ccn3)sc2c1` came in with an IC50 in test [1] of 403 nM. In other words, the sub-micromolar range.

As to `Cc1cc(C)c(NC(=O)c2ccc3nc(Nc4nccs4)sc3c2)c(C)c1`, the IC50 in test [1] was more than 3100 nM. As to `CNc1cc(Nc2nc3ccc(C(=O)Nc4c(C)cccc4Cl)cc3s2)ncn1`, the Ki in test [2] turned out to be 8.8 nM; in test [3], 17 nM; in test [5] it was 6.6 nM. For the same molecule, the IC50 in test [4] was 690 nM; in test [1], 2 nM.

In test [1], `CCc1cc(Nc2nc3ccc(C(=O)Nc4c(C)cccc4Cl)cc3s2)ncn1` came in with an IC50 of 5 nM. Same read-out and setting: the same measure for `Cc1cc(C)c(NC(=O)c2ccc3nc(Nc4nccnn4)sc3c2)c(C)c1`: 1890 nM. Still for that read-out and setting: the same measure for `Cc1cccc(Cl)c1NC(=O)c1ccc2nc(Nc3cc(Cl)ncn3)sc2c1`: 20 nM; for `Cc1cc(C)c(NC(=O)c2ccc3nc(Nc4cc(C)nc(C)n4)sc3c2)c(C)c1`: 53 nM; for `Cc1cccc(Cl)c1NC(=O)c1ccc2nc(Nc3ccn[nH]3)sc2c1`: 1590 nM. The same measure, in the same setting: the same measure for `Cc1cccc(Cl)c1NC(=O)c1ccc2nc(Nc3cc(CN4CCOCC4)ccn3)sc2c1`: 1 nM; for `Cc1cc(Nc2nc3ccc(C(=O)Nc4c(C)cccc4Cl)cc3s2)nc(C)n1`: 20 nM; for `Cc1cccc(Cl)c1NC(=O)c1ccc2nc(Nc3cc(NCCO)ncn3)sc2c1`: 8 nM. `Cc1cccc(Nc2nc3ccc(C(=O)Nc4c(C)cccc4Cl)cc3s2)n1`: the IC50 in test [1] was found to be 9 nM. As to `Cc1cc(Nc2nc3ccc(C(=O)Nc4c(C)cccc4Cl)cc3s2)nc(NCCO)n1`, the figures for the Ki in test [2] and in test [3] were 4 nM and 10 nM, respectively. Besides, the IC50 worked out at 329 nM in test [4], 2 nM in test [1] and 1.1 nM in test [5].

`CCc1cc(Nc2nc3ccc(C(=O)Nc4c(C)cc(C)cc4C)cc3s2)ncn1` displayed an IC50 in test [1] of 77 nM. Same read-out and setting: the same measure for `Cc1cc(C)c(NC(=O)c2ccc3nc(Nc4cnc[nH]4)sc3c2)c(C)c1`: more than 3100 nM; for `Cc1cccc(Cl)c1NC(=O)c1ccc2nc(Nc3cc(N)ncn3)sc2c1`: 8 nM; for `CNN1CCN(Cc2ccnc(Nc3nc4ccc(C(=O)Nc5c(C)cccc5Cl)cc4s3)c2)CC1`: 1 nM. Still for that read-out and setting: the same measure for `Cc1cc(C)nc(Nc2nc3ccc(C(=O)Nc4c(C)cccc4Cl)cc3s2)c1`: 8 nM.

As to `Cc1cccc(Cl)c1NC(=O)c1ccc2nc(Nc3cccc(NCCO)n3)sc2c1`, the Ki is 2.4 nM in test [2], 13 nM in test [3] and 0.9 nM in test [5]. For the same molecule, the values for the IC50 in test [4] and in test [1] were 475 nM and 0.5 nM, respectively. In the case of `Cc1cccc(Cl)c1NC(=O)c1ccc2nc(Nc3cccc(NCC(C)(C)N)n3)sc2c1`, in test [1], half-maximal inhibition (IC50) was put at 6 nM. This counts as single-digit nanomolar.

Molecule `Cc1cc(Nc2nc3ccc(C(=O)Nc4c(C)cccc4Cl)cc3s2)nc(NCC(C)(C)O)n1` returned an IC50 in test [1] of 6 nM.

In the case of `Cc1cccc(Cl)c1NC(=O)c1ccc2nc(Nc3ccnc(Cl)n3)sc2c1`, half-maximal inhibition in test [1] (IC50) was put at 31 nM. Still for that read-out and setting: the value for `Cc1cccc(Cl)c1NC(=O)c1ccc2nc(Nc3ccncn3)sc2c1` was 27 nM; that for `Cc1cc(C)c(NC(=O)c2ccc3nc(Nc4cccnc4)sc3c2)c(C)c1` was more than 3100 nM. The same measure, in the same setting: the value for `Cc1cc(C)c(NC(=O)c2ccc3nc(Nc4ncc[nH]4)sc3c2)c(C)c1` was more than 3100 nM; that for `CNCc1cc(Nc2nc3ccc(C(=O)Nc4c(C)cccc4Cl)cc3s2)nc(C)n1` was 7 nM. Still for that read-out and setting: the same measure for `Cc1cc(C)c(NC(=O)c2ccc3nc(Nc4ccncn4)sc3c2)c(C)c1`: 403 nM; for `Cc1cc(C)c(NC(=O)c2ccc3nc(Nc4ccccc4)sc3c2)c(C)c1`: 1740 nM; for `Cc1ccnc(Nc2nc3ccc(C(=O)Nc4c(C)cc(C)cc4C)cc3s2)c1`: 32 nM.

As to `Cc1cccc(Cl)c1NC(=O)c1ccc2nc(Nc3cnccn3)sc2c1`, the IC50 in test [1] stood at 15 nM. This IC50 lies about 2.1-fold lower than the previous one.
